Source: PubChem BioAssay
KCNQ1 inh = human KCNQ1 channel inhibition | hit rate 1.3% among 310,000 | B-score at 10 µM | CHO-K1 KCNQ1, FluxOR thallium flux fluorescence; hits give high values;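 active = compounds whose thallium flux B-score, printed positive for inhibition, exceeds three library SD while starting fluorescence stays within three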;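 also: channel opened by potassium depolarization with thallium stimulus after 20 min compound exposure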
Target sequence (P51787 whole entry, looked up): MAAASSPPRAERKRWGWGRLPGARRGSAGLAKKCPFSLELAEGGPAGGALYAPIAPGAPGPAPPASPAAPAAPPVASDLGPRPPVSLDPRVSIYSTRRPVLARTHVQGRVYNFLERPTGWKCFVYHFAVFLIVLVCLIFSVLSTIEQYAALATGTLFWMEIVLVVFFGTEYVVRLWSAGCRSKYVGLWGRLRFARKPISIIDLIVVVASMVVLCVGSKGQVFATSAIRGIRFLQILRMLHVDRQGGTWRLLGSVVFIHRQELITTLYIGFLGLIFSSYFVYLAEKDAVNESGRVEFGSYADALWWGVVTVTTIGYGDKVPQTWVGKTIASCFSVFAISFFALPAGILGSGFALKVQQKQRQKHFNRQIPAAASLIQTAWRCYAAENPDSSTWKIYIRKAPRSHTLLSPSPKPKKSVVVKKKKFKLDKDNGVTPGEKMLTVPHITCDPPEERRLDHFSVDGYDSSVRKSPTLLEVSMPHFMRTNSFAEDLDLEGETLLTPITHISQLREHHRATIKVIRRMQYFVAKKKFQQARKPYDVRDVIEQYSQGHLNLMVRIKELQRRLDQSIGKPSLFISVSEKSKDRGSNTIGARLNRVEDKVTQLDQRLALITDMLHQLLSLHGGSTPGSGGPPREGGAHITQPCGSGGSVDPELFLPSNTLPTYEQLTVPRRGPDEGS
hERG rescue = shields human hERG channel from block by proarrhythmic agents; CHO-hERG, FluxOR thallium flux, dofetilide IC70 present; hit rate 0.51% among 310,000; activation (rescue from dofetilide block), less the hit threshold, % at 10 µM; Q12809; AID 1511;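 active = activation above the mean of controls blocked by dofetilide plus 5 SD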;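 also: thallium influx through hERG after potassium depolarization seen as dye fluorescence rise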
KCNQ1 act = potentiators or activators of human KCNQ1 potassium channel; P51787; CHO-K1 KCNQ1, thallium flux FluxOR fluorescence; hits give high values; B-score at 10 µM; hit rate 0.35% among 310,000;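 active = fluorescence ratio B-score, a plate-corrected score, at least three library SD, with initial intensity B-score within 5 SD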
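System: Stable KCNQ1 CHO-K1 line | Incubation: 90 min dye loading and 20 min compound exposure, both at room temperature | Measure: Ratio B score | Medium: Assay buffer for compound exposure, DMSO matched across wells | Compound dosing: Single-concentration screen | Probe or stimulus: K+/Tl+ depolarizing stimulus | Measured by: Kinetic FluxOR fluorescence, 10 s baseline plus 110 s post-stimulus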
KCNK3 block = human KCNK3 channel inhibition, primary screen; O14649; CHO-KCNK3 thallium flux, FluxOR fluorescence; hits give low values; B-score at 10 µM; hit rate 0.84% among 340,000; AID 602410;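 active = B-score under library mean minus 4 SD, starting fluorescence ratio at most library mean plus 5 SD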;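 also: more negative B-score means stronger inhibition of thallium flux through KCNK3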
KCNK9 inh = blocks the human KCNK9 two-pore domain potassium channel | HEK293 KCNK9, FluxOR thallium flux fluorescence; hits give low values | B-score at 10 µM | hit rate 1.2% among 310,000;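 active = ratio B-score over 3 SD below the library mean, with starting fluorescence within 5 SD of its mean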;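 also: negative B-score means less thallium flux so channel inhibition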
Kir21 block = Kir2.1 (mouse) channel inhibition. hit rate 0.85% among 310,000. AID 1672. P35561. HEK293-Kir2.1, FluxOR thallium flux fluorescence; hits give low values. B-score at 10 µM;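 active = fluorescence ratio B-score at or below minus 3 SD of library scores, with starting-brightness B-score within 2 SD, cut at about -4.2 in these data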;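 also: channel flux triggered by added potassium and thallium sulfate stimulus; B-score of peak minus minimum fluorescence over baseline after thallium stimulus; more negative B-score means stronger Kir2.1 block with less thallium influx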
KCNK9 inh conf = confirmation of human KCNK9 potassium channel inhibitors | shares compounds with KCNK9 inh | inhibition, % at 10 µM | hit rate 43% among 4,900 | HEK293 KCNK9 cells, FluxOR thallium flux fluorescence;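 active = thallium signal inhibited by more than 5 SD of the compound-free buffer control wells, on both duplicate plates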;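 also: 0% = assay buffer control wells without compound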
Kir21 sel = mouse Kir2.1 off-target activity of KCNK9 modulators; shares compounds with KCNK9 inh; Kir2.1 cells, FluxOR thallium flux fluorescence; inhibition, % at 10 µM; hit rate 4% among 4,900; AID 492993;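 active = thallium signal drop more than 5 SD beyond the mean of the no-compound control wells, seen in both duplicate plates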;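 also: signal is fluorescence rise after thallium addition divided by baseline fluorescence; plate controls were assay buffer only for no effect and full block by chlorpromazine control for full effect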
HEK293 Tl ctr = second counter-screen for KCNK9 modulators: effect in non-induced cells. non-induced KCNK9-HEK293, FluxOR thallium flux. hit rate 40% among 4,900. inhibition, % at 10 µM. shares compounds with KCNK9 inh;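 active = thallium signal drop beyond 5 SD of the untreated control mean, on both duplicate plates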;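 also: plate controls were buffer only IC0 wells for no effect and SID17386958 at its maximal inhibitory level for full effect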
KCNK3 inh conf = confirmation of human KCNK3 two-pore domain potassium channel inhibitors; shares compounds with KCNK3 block; CHO-KCNK3 thallium flux, FluxOR fluorescence; 0% buffer, 100% carvedilol maximal block; ratio percent of control, % at 10 µM; hit rate 99% among 2,400; AID 651638;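 active = ratio percent of control, averaged over triplicates, above buffer control mean plus 5 SD, cut at about 64% in these data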;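 also: ratio is the fluorescence rise from min to max over baseline after thallium stimulus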
KCNK3 noninduced = activity in cells without induced KCNK3 expression. shares compounds with KCNK3 block. non-induced KCNK3 parental cells, FluxOR thallium flux; hits give low values. thallium flux ratio (lower = more inhibition) at 10 µM. hit rate 40% among 2,400. AID 651747;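 active = thallium flux ratio, averaged over three wells, more than 5 SD below the buffer control mean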;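 also: host cells are CHO cells without KCNK3 induction; ratio is peak minus trough fluorescence over baseline then normalized to buffer controls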
The depositor's hits bear a star; i = inactive; / = no result shown. Compounds with a hit are over-represented: about 3.7% of the library has one in this group of screens.

SMILES | KCNQ1 inh | hERG rescue | KCNQ1 act | KCNK3 block | KCNK9 inh | Kir21 block | KCNK3 inh conf | KCNK3 noninduced | others
Cc1c(Br)c(=O)oc2cc(OCC(=O)N3C[C@H]4C[C@@H](C3)c3cccc(=O)n3C4)ccc12 | i | -4 | i | i | i | -0.88 | / | /
CCCCn1c(O)c(/C=C/C=Nc2ccccc2)c(=O)[nH]c1=O | i | -5 | i | i | -9.2* | -5.8 | / | / | KCNK9 inh conf=i;Kir21 sel=i;HEK293 Tl ctr=54%*
COC(=O)c1ccc(COc2cc(C)cc3oc(=O)c4c(c23)CCCC4)o1 | i | -4 | i | -9.1* | -13* | 1.8 | 100* | i | KCNK9 inh conf=26%*;Kir21 sel=i;HEK293 Tl ctr=i
Cc1cc(NC(=O)CCC(=O)N2CCC3(CC2)OCCO3)no1 | i | -2 | i | i | i | 0.57 | / | /
CC(C)=CCc1c(O)cc2c(c1O)C(=O)CC(c1ccc(O)cc1)O2 (configuration not stated) | i | -20 | i | i | -17* | 0.33 | / | / | KCNK9 inh conf=i;Kir21 sel=i;HEK293 Tl ctr=i
COc1ccc(Cc2c(O)[nH]c(=S)[nH]c2=O)cc1 | i | -5 | i | i | i | 1.7 | / | /
COC(=O)c1c(C)[nH]c(C(=O)C(C)[N+]23CCN(CC2)CC3)c1C (configuration not stated) | i | -11 | i | i | i | 0.96 | / | /
O=S1(=O)N(Cc2ccc(F)cc2)CCCN1Cc1ccccc1Cl | i | -4 | i | -12* | -8.3* | -0.17 | 125* | 0.14* | KCNK9 inh conf=74%*;Kir21 sel=i;HEK293 Tl ctr=42%*
CCOC(=O)C1(c2ccccc2)CCN(CCC(C#N)(c2ccccc2)c2ccccc2)CC1 | 6* | -11 | i | i | -8.2* | -0.57 | / | / | KCNK9 inh conf=40%*;Kir21 sel=i;HEK293 Tl ctr=38%*
CC1CCC(C(C)C)C(OC(=O)Cn2c(COc3ccccc3)[n+](C)c3ccccc32)C1 (configuration not stated) | 10* | -41 | i | -8.9* | -12* | -17* | 122* | i | KCNK9 inh conf=74%*;Kir21 sel=77%*;HEK293 Tl ctr=i
COc1cc(/C=C/C(=O)c2c(O)n(CCc3ccccc3)c(=O)[nH]c2=O)ccc1O | i | -8 | i | i | i | 0.44 | / | /
